# Assays:
# [1] = system: primary microglia; assay: qPCR analysis of mRNA from primary microglia of LA-1-treated mice; type: in vivo, mouse; details: microglia from LA-1-treated mice, qPCR normalized to GAPDH, n = 5
# Procedure, shortened: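 Mice received test compound i.p. daily for 10 d (500 µl of 50 µM; DMSO/PBS vehicle). Microglia were isolated from perfused, dissociated brains with CD45 microbeads and frozen immediately for RNA. cDNA diluted 1:20 was amplified with SYBR Green. Expression was calculated by ΔΔCt relative to GAPDH.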
# [2] = Mass spectrometric analysis of LA-1 in brain and plasma; type: in vivo, mouse; details: concluded from brain levels after single i.p. dose, perfused brains
# Procedure, shortened: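 Male C57BL/6 mice received 500 µl of 50 µM test compound i.p., three mice per time point, sampled from 5 min to 8 h. EDTA plasma and PBS-perfused hemibrains were collected; brain was homogenised in water. Extracts diluted in methanol/acetonitrile were analysed by C18 LC-MS/MS (isocratic 85% acetonitrile, MRM m/z 420.103→375.800 and 420.103→230.000). Levels were interpolated from spiked-matrix standard curves by cubic regression.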
# [3] = system: ISF Aβ; type: in vivo, mouse; details: 4-h LA-1 infusion and 12-h washout; n = 2 mice; Fig. 5 D, E
# Procedure, shortened: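 A 38-kD cutoff microdialysis probe was placed in the left hippocampus (bregma −3.1, midline −2.5, 3.2 mm below dura, 12°). It was perfused at 1 µl/min with 0.15% BSA artificial CSF, pH 7.35. After 8 h baseline, test compound was reverse-dialysed at 100 µM. Fractions were collected every 60–90 min, and Aβ40 was measured by sandwich ELISA (mHJ2 capture, mHJ5.1 detection). Male mice were used.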
# [4] = system: CR3^kd cells; assay: Cell-based Aβ degradation assay with LA-1 treatment in CR3 knockdown cells; details: CR3 knockdown BV2 cells; Fig. 4 B
# Procedure, shortened: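 CR3kd BV2 cells carried a stable CD11b-targeting shRNA lentivirus; controls carried empty vector. Lines were selected with 5 µg/ml puromycin and sorted for CD11b <80% of control. Cells were seeded at 250,000/well and attached overnight. Test compound or vehicle in serum-free DMEM was added 30 min before 1 µg/ml Aβ1-42. Timed samples went into 2× protease inhibitor. Total Aβ was measured by electrochemiluminescent ELISA (21D12 capture, 3D6 detection, Aβ1-40 standards).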
# [5] = system: APP-overexpressing Chinese hamster ovary cells; assay: APP expression and processing after LA-1 treatment; type: cell-based; details: APP-overexpressing CHO cells, lysates and supernatants after 6 h; Fig. S2 A–F
# Procedure, shortened: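 Cells were APP-overexpressing CHO cells exposed to test compound in serum-free culture medium. Lysates and supernatants were harvested after 6 h.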
# [6] = system: acutely isolated microglia and PBMCs; type: in vivo, mouse; details: after 10 d of LA-1 injections; n = 5 mice per group; Fig. S2 I, J
# Procedure, shortened: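 Mice received 500 µl of 50 µM test compound or DMSO vehicle in PBS i.p. daily for 10 d. Microglia were isolated from perfused, enzymatically dissociated brains with CD45 microbeads, and PBMCs by Ficoll. Cells were kept on ice, washed and Fc-blocked 15 min. They were then stained 30 min with labelled antibodies against CD162, CD62L, CD18, CD54, CD14, CD49d, CD11a and CD11b.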
structure (smiles),measurement,setting,value
"O=C(O)c1ccc(-c2ccc(/C=C3\SC(=S)N(Cc4ccccc4)C3=O)o2)cc1 [LA-1, Leukadherin 1]",tPA mRNA in microglia,[1]; Fig. 4 E,significant increase
same,MMP2 or MMP9 mRNA levels in microglia,[1]; Fig. 4 F,did not observe differences
same,BBB penetration,[2],demonstrating BBB penetration
same,Reversibility of ISF Aβ reduction after exchanging drug for perfusion buffer,[3],reversible
same,LA-1 effect on Aβ degradation in CR3^kd cells,[4],absent
same,APP expression and processing,[5],did not change
same,Vascular adhesion markers on acutely isolated microglia and PBMCs,[6],no changes

# From paper PMC5379986 (The Journal of Experimental Medicine, 2017)
